RAD52 inh: blocks human RAD52 DNA annealing; recombinant RAD52 DNA annealing, FRET fluorescence; inhibition, % at 18.7 µM; hit rate 0.46% among 360,000; AID 651710;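 active = every replicate showing at least 50% inhibition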
RAD54 branch: RAD54 (human) branch migration inhibition | hit rate 0.14% among 360,000 | inhibition, % at 10.4 µM | RAD54 Holliday junction branch migration, FAM/BHQ fluorescence | AID 602329;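 active = mean normalized replicate activity at least 40 and at least half of replicates scoring 40 or more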;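 also: 0% = median of neutral control wells and 100% = median of positive control wells; inhibitors cause a drop in the FAM fluorescence signal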
Target sequence (Q92698 whole entry, looked up): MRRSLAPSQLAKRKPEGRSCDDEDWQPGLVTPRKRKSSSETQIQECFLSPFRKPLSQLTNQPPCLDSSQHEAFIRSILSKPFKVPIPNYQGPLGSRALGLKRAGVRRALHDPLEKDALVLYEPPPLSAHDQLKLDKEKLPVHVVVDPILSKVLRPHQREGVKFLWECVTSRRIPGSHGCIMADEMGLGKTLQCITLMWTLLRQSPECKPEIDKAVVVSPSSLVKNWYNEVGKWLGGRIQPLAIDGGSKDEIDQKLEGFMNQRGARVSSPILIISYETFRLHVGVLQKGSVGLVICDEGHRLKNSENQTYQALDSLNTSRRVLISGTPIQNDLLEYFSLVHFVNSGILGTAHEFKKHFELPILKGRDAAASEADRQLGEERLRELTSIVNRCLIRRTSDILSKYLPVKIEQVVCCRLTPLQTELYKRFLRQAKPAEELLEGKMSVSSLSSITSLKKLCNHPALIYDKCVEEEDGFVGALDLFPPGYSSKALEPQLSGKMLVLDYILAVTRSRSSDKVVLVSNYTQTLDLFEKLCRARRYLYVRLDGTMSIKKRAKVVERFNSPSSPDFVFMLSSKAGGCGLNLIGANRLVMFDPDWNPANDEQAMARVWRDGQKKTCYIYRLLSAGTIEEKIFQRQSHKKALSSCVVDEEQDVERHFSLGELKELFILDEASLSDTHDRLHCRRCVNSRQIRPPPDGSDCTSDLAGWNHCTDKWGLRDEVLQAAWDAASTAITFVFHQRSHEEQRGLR
FN deposition inh: fibronectin deposition inhibition | AH1F fibroblasts, Alexa488-fibronectin deposition fluorescence, overnight | inhibition, % at 12.6 µM | hit rate 0.086% among 350,000;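 active = mean inhibition across replicates of 30% or more, regardless of how many single replicates reach that level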;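 also: positive control wells lacked labelled fibronectin entirely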
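Test system: AH1F fibroblast monolayer depositing Alexa488-labelled fibronectin into matrix. Input: 10000 cells per well. Technique: fluorescence, ex 485 nm, em 525 nm. Buffer or medium: DMEM plus 2% serum, read in PBS. Timing: 1 h cell adhesion before compound, then overnight fibronectin incubation. Compound: single dose, pinned. Read-out basis: inhibition from reduced deposited-fibronectin fluorescence.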
PAX8 inh HTS: lowers PAX8-driven luciferase in RMG-I cells; RMG-I TPO-luciferase reporter, SteadyGlo, 24 h; hit rate 1.2% among 360,000; inhibition, % at 12.6 µM;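 active = mean replicate inhibition at least 60% with every replicate also reaching 60%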;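 also: luciferase light reporting Pax8 driven TPO promoter activity; plate controls were median of neutral control wells for no effect and mitoxantrone controls for full effect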
* hit, by the source's call; i = inactive; u = inconclusive; x = not tested or not shown. This is a sample that favours compounds with a hit; in the whole collection about 1.3% have one here.

SMILES	RAD52 inh	RAD54 branch	FN deposition inh	PAX8 inh HTS
Cc1ccc(S(=O)(=O)Nc2cccc3c2O[C@@H](CN(C)C(=O)Nc2ccc4c(c2)OCO4)[C@H](C)CN([C@H](C)CO)C3=O)cc1	-17	-11	x	x
C[C@@H]1CCCCO[C@@H](CN(C)CC2CCCCC2)[C@H](C)CN([C@H](C)CO)C(=O)c2cc(NC(=O)Nc3ccccc3)ccc2O1	28	15	1	86*
O=C(Nc1ccccc1[N+](=O)[O-])c1cc(S(=O)(=O)N2CCOCC2)cs1	-14	4	4	u
COc1ccc(C(=O)CCN2CCN(c3ccc(OC)cc3)CC2)cc1	-11	-5	4	38
COc1ccc([Si](C)(C)[C@H]2[C@H](CCO)O[C@@]3(C(=O)N(Cc4cccc(NC(C)=O)c4)c4ccccc43)[C@@H]2C)cc1	-6	-6	x	u
C[C@H](CO)N1C[C@H](C)[C@H](CN(C)C(=O)C2CCCCC2)Oc2cc(C#Cc3ccncc3)ccc2S1(=O)=O	16	-3	x	57
CCCc1nc2ccc(NC(=O)c3cccs3)cc2c(=O)n1Cc1ccccc1Cl	-15	x	x	-1
Cc1ccccc1C(=O)NCCCNC(=O)c1cnccn1	-12	-9	4	-1
Cc1ccc(NC(=O)c2nc[nH]c2C(=O)N2CCOCC2)c(C(=O)c2ccccc2)c1	-2	-6	x	14
CN1C=C/C(=C\c2cc[n+](C)c3ccccc23)c2ccccc21	79*	82*	0	97*
C[C@@H]1CCCCO[C@@H](CN(C)Cc2ccccc2)[C@H](C)CN([C@H](C)CO)C(=O)c2cc(NC(=O)Cc3ccccc3)ccc2O1	6	11	4	3
O=C(NCC1CCCO1)C(=Cc1cccc([N+](=O)[O-])c1)C(=O)NCC1CCCO1 (centres undefined)	-12	x	0	98*
N#CC(C#N)=C1C=CC=CN1/C(=C\c1ccco1)C(=O)c1ccc(-c2ccccc2)cc1	x	x	-23	92*
Cc1ccc(S(=O)(=O)Nc2ccc3c(c2)C(=O)N([C@H](C)CO)C[C@@H](C)[C@@H](CN(C)CC2CCCCC2)OCCCC[C@H](C)O3)cc1	20	5	x	27
Cc1ccc(-c2csc(NC(=O)C[n+]3cc(-c4ccc(C)cc4)n4c3CCC4)n2)cc1	26	x	-2	2
C[C@@H]1CN([C@H](C)CO)C(=O)c2ccccc2-c2ccccc2CO[C@@H]1CN(C)Cc1ccccc1C(F)(F)F	11	x	-8	75*
Cc1ccc[n+](CC(=O)Nc2cc(C(F)(F)F)ccc2Cl)c1	x	1	x	x
Cn1nnnc1Sc1ncnc2scc(-c3ccc(C#N)cc3)c12	-97	-2	2	72*
O=C(Nc1nc(-c2cccs2)cs1)c1ccco1	-96	x	-7	-211
Cc1nn(C2CCS(=O)(=O)C2)c2nc(C3CC3)cc(C(=O)Nc3cccc(C#N)c3)c12 (centres undefined)	-4	1	-7	75*
C[C@@H]1CN([C@@H](C)CO)S(=O)(=O)c2ccc(C#Cc3ccncc3)cc2O[C@@H]1CN(C)C(=O)C1CCCCC1	2	-4	x	76*
COc1cccc(-c2ccc3c(c2)[C@@H]2[C@@H](CCN2C(=O)Nc2ccccc2OC)[C@@H](CO)N3C)c1	60*	16	-9	22
C[C@H]1CCCCO[C@H](CN(C)C(=O)Nc2ccc(C(F)(F)F)cc2)[C@@H](C)CN([C@@H](C)CO)C(=O)c2cc(NS(=O)(=O)c3ccc(F)cc3)ccc2O1	-83	3	-17	84*
Cc1ccc(C(=O)c2cc([N+](=O)[O-])ccc2N2CC(C)OC(C)C2)cc1 (centres undefined)	-3	-2	18	9
Cc1ccc(N(C(=O)c2ccn[nH]2)C(C(=O)NC2CCCC2)c2cccs2)cc1 (centres undefined)	-7	x	-6	9
SMILES	RAD52 inh	RAD54 branch	FN deposition inh	PAX8 inh HTS
COc1ccc(Cl)cc1NC(=O)CN(C)C(=O)CCCNC(=O)c1ccc(Cl)cc1	-1	-11	7	-2
COc1ccc(CN2C[C@H](C)[C@@H](OC)CN(C)C(=O)c3ccc(NC(=O)c4nc5ccccc5s4)cc3OC[C@@H]2C)cc1	-15	-2	9	74*
O=C(Nc1cccc(C2=NCCN2)c1)Nc1cccc(C2=NCCN2)c1	33	42	-5	99*
CC(N)=Nc1ccc([N+](=O)[O-])cc1	x	-2	-6	-5
O=S(=O)(c1ccccc1F)N1CC[C@H]2[C@H](CO)Nc3ccc(-c4cccc(F)c4)cc3[C@H]21	-20	8	34*	15
C[C@@H]1CN([C@@H](C)CO)C(=O)c2cccc(NS(=O)(=O)c3ccc(Cl)cc3)c2O[C@@H]1CN(C)Cc1ccc(-c2ccccc2)cc1	32	4	-5	65*
CCC(C)(C)NC(=O)C(OC(=O)c1ccco1)c1ccccc1F (centres undefined)	9	4	2	-30
C[C@H](CO)N1C[C@H](C)[C@H](CN(C)Cc2ccc3c(c2)OCO3)OCCCC[C@H](C)Oc2ccc(NC(=O)Nc3ccc(C(F)(F)F)cc3)cc2C1=O	29	5	-1	108*
COc1cccc(NC(=O)Nc2ccc3c(c2)C(=O)N(C)C[C@H](OC)[C@@H](C)CN[C@H](C)CO3)c1	67*	24	-1	-10
CC(=NNC(=S)Nc1ccccc1)c1ccccn1	0	x	6	29
COC(=O)c1ccc(C(=O)NC(=S)Nc2nc3c(s2)CC(C)CC3)cc1 (centres undefined)	x	x	6	-26
Cc1ccnc2c1ccc1cccnc12	-6	19	x	80*
CCCC(=O)Nc1ccc2c(c1)OC[C@@H](C)N(C)C[C@H](C)[C@@H](OC)CN(C)C2=O	8	4	4	-4
CCCCCc1cc(=O)oc2c(C(CCN3CCCCC3)c3ccc4c(c3)OCO4)c(OC)cc(OC)c12 (centres undefined)	16	-7	-4	88*
C[C@H](CO)N1C[C@H](C)[C@@H](CN(C)C)Oc2cc(C#CCN(C)C)ccc2S1(=O)=O	3	-9	5	x
COc1ccc(NC(=O)N2CCCCN3[C@H](CO)[C@H](c4ccc(C#Cc5ccccc5)cc4)[C@H]3C2)cc1	95*	4	x	82*
CC1(C)CC(=O)C2=C(C1)N1C(=C(C#N)C2c2ccc(Cl)cc2)N=C(N)c2ccccc21 (centres undefined)	-23	3	-19	67*
C[C@H](CO)N1C[C@H](C)[C@@H](CN(C)S(=O)(=O)c2ccccc2)OCCCC[C@H](C)Oc2ccc(NC(=O)Nc3ccc(C(F)(F)F)cc3)cc2C1=O	2	3	-4	70*
C=CC(=O)Nc1cccc(Oc2ccnc3[nH]ccc23)c1	x	-5	x	x
CC(=O)c1ccc(N2CCN(CC(=O)Nc3ccccc3C(=O)NC3CC3)CC2)c(F)c1	4	-1	4	10
O=C1C=CC2(O[C@H](c3ccccc3)[C@@H](c3ccccc3)O2)[C@H](Sc2ccccc2O)C1	-1	x	45*	35
CCCCOC(=O)NC1CCc2cc(OC)c(OC)c(OC)c2-c2ccc(SC)c(=O)cc21 (centres undefined)	-1	x	-25	79*

Compound activity deposited in PubChem by Broad Institute.
